Assay [1] is described as follows: Inhibition of human 20S proteasome chymotrypsin-like activity using Suc-Leu-Leu-Val-Tyr-AMC fluorogenic substrate by fluorimetry. The method, boiled down:
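IC50 values are the averages of three independent experiments.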

For assay [2], the species on record is Homo sapiens. The assay can be described thus: Ratio of lactacystin IC50 to compound IC50 for human 20S proteasome.
The species entered for assay [3] is Homo sapiens. The assay can be described thus: Ratio of bevirimat IC50 to compound IC50 for human 20S proteasome.
The species entered for assay [4] is Homo sapiens. The experiment in a line: Ratio of LLM-F IC50 to compound IC50 for human 20S proteasome.
Assay [5] can be described thus: Inhibition of human 20S proteasome trypsin-like activity using Bz-VGR-AMC fluorogenic substrate by fluorimetry.
The species named for assay [6] is Homo sapiens. The experiment in a line: Inhibition of human 20S proteasome caspase-like activity using (Z)-LLE-bNA fluorogenic substrate by fluorimetry.
For assay [7], the system named is Human immunodeficiency virus 1. The experiment in a line: Antiviral activity against drug-resistant HIV1 isolate. In kind it is functional, organism-based.
The subject of assay [8] is Human immunodeficiency virus 1. The experiment in a line: Antiviral activity against HIV1. The assay is classed as functional, organism-based.

Each structure is given as a SMILES string. The source made the active and inactive calls. The rule behind the calls is not given here. Where a SMILES comes first, the peptide text is derived from it.

Usually IC50 stands for the concentration at which inhibition is half-maximal. Read a high IC50 as lower potency. As to `CSCC[C@@H](C=O)NC(=O)[C@H](CC(C)C)NC(=O)[C@H](CC(C)C)NC(C)=O` (Ac-Leu-Leu-Met-aldehyde), the IC50 in assay [1] is 5.25 µM.
Same read-out and setting: in the case of `C=C(C)[C@@H]1CC[C@]2(C(=O)O)CC[C@]3(C)[C@H](CC[C@H]4C3(C)CC[C@H]3C(C)(C)[C@@H](OC(=O)C5CC=CCC5C(=O)O)CC[C@@]34C)[C@@H]12` (single isomer, unassigned) it was 2.96 µM; in that of `C=C(C)[C@@H]1CC[C@]2(C(=O)NCCCCCCCC(=O)N[C@@H](CC(C)C)[C@H](O)CC(=O)O)CC[C@]3(C)[C@H](CC[C@H]4C3(C)CC[C@H]3C(C)(C)[C@@H](O)CC[C@@]34C)[C@@H]12` (single isomer, unassigned), above 40 µM.
In assay [1], `C=C(C)[C@@H]1CC[C@]2(C(=O)O)CC[C@]3(C)[C@H](CC[C@H]4C3(C)CC[C@H]3C(C)(C)[C@@H](OC(=O)c5cc(OC)c(OC)c(OC)c5)CC[C@@]34C)[C@@H]12` (single isomer, unassigned) had an IC50 above 40 µM.
Compound `C=C(C)[C@@H]1CC[C@]2(C(=O)O)CC[C@]3(C)[C@H](CC[C@H]4C3(C)CC[C@H]3C(C)(C)[C@@H](OC(=O)c5ccc6c(c5)OCO6)CC[C@@]34C)[C@@H]12` (single isomer, unassigned) had an IC50 in assay [1] above 40 µM.
The same measure, in the same setting: in the case of `C=C(C)[C@@H]1CC[C@]2(C(=O)O)CC[C@]3(C)[C@H](CC[C@H]4C3(C)CC[C@H]3C(C)(C)[C@@H](OC(=O)c5cc(OC)c(OC)cc5OC)CC[C@@]34C)[C@@H]12` (single isomer, unassigned) it was 10.9 µM.
The same measure, in the same setting: in the case of `C=C(C)[C@@H]1CC[C@]2(C(=O)O)CC[C@]3(C)[C@H](CC[C@H]4C3(C)CC[C@H]3C(C)(C)[C@@H](OC(=O)c5ccc(OC)c(OC)c5)CC[C@@]34C)[C@@H]12` (single isomer, unassigned) it was above 40 µM; in that of `C=C(C)[C@@H]1CC[C@]2(C(=O)O)CC[C@]3(C)[C@H](CC[C@H]4C3(C)CC[C@H]3C(C)(C)[C@@H](OC(=O)c5ccccc5Br)CC[C@@]34C)[C@@H]12` (single isomer, unassigned), 7.99 µM; in that of `C=C(C)[C@@H]1CC[C@]2(C(=O)O)CC[C@]3(C)[C@H](CC[C@H]4C3(C)CC[C@H]3C(C)(C)[C@@H](OC(=O)c5ccc(Br)cc5)CC[C@@]34C)[C@@H]12` (single isomer, unassigned), above 40 µM.
`C=C(C)[C@@H]1CC[C@]2(C(=O)O)CC[C@]3(C)[C@H](CC[C@H]4C3(C)CC[C@H]3C(C)(C)[C@@H](OC(=O)c5cccc(Br)c5)CC[C@@]34C)[C@@H]12` (single isomer, unassigned) yielded a half-maximal inhibitory concentration (IC50) in assay [1] of 7.05 µM.
As for `C=C(C)[C@@H]1CC[C@]2(C(=O)O)CC[C@]3(C)[C@H](CC[C@H]4C3(C)CC[C@H]3C(C)(C)[C@@H](OC(=O)Cc5cccc(CC(=O)O)c5)CC[C@@]34C)[C@@H]12` (single isomer, unassigned), the Ratio IC50 in the assay listed under Homo sapiens [2] came to 4; in the assay filed under Homo sapiens [3], 6; in the assay filed under Homo sapiens [4] it was 4. This compound returned a half-inhibitory concentration (IC50) in assay [1] of 1.42 µM.
With `C=C(C)[C@@H]1CC[C@]2(C(=O)O)CC[C@]3(C)[C@H](CC[C@H]4C3(C)CC[C@H]3C(C)(C)[C@@H](OC(=O)COCC(=O)O)CC[C@@]34C)[C@@H]12` (single isomer, unassigned), the IC50 in assay [1] is above 40 µM.
As for `C=C(C)[C@@H]1CC[C@]2(C(=O)N[C@@H](CC(C)C)C(=O)O)CC[C@]3(C)[C@H](CC[C@H]4C3(C)CC[C@H]3C(C)(C)[C@@H](O)CC[C@@]34C)[C@@H]12` (single isomer, unassigned), the IC50 in assay [1] was above 40 µM.
Turning to `C=C(CBr)[C@@H]1CC[C@]2(C(=O)N[C@@H](CC(C)C)C(=O)O)CC[C@]3(C)[C@H](CC[C@H]4C3(C)CC[C@H]3C(C)(C)[C@@H](O)CC[C@@]34C)[C@@H]12` (single isomer, unassigned), half-maximal inhibition in assay [1] (IC50) was put at 5.85 µM.
For the compound `C=C(COCCC)[C@@H]1CC[C@]2(C(=O)N[C@@H](CC(C)C)C(=O)O)CC[C@]3(C)[C@H](CC[C@H]4C3(C)CC[C@H]3C(C)(C)[C@@H](O)CC[C@@]34C)[C@@H]12` (single isomer, unassigned), the IC50 in assay [1] turned out to be 3.67 µM.
As for `C=C(COCCc1ccc(F)cc1)[C@@H]1CC[C@]2(C(=O)N[C@@H](CC(C)C)C(=O)O)CC[C@]3(C)[C@H](CC[C@H]4C3(C)CC[C@H]3C(C)(C)[C@@H](O)CC[C@@]34C)[C@@H]12` (single isomer, unassigned), the midpoint of inhibition in assay [1], the IC50, lay at 2.4 µM.
On to `C=C(COCCc1ccc(Cl)cc1)[C@@H]1CC[C@]2(C(=O)N[C@@H](CC(C)C)C(=O)O)CC[C@]3(C)[C@H](CC[C@H]4C3(C)CC[C@H]3C(C)(C)[C@@H](O)CC[C@@]34C)[C@@H]12` (single isomer, unassigned), for which the Ratio IC50 in the assay filed under Homo sapiens [2] and in the assay filed under Homo sapiens [4] was 3 each time. For the same compound, it took 1.8 µM to reach half-maximal inhibition in assay [1] (IC50).
In assay [1], `C=C(COCCN1CCOCC1)[C@@H]1CC[C@]2(C(=O)N[C@@H](CC(C)C)C(=O)O)CC[C@]3(C)[C@H](CC[C@H]4C3(C)CC[C@H]3C(C)(C)[C@@H](O)CC[C@@]34C)[C@@H]12` (single isomer, unassigned) had a concentration for half-maximal inhibition (IC50) of 3.13 µM. This lies in the single-digit micromolar range.
The compound `C=C(COCCc1ccccc1)[C@@H]1CC[C@]2(C(=O)N[C@@H](CC(C)C)C(=O)O)CC[C@]3(C)[C@H](CC[C@H]4C3(C)CC[C@H]3C(C)(C)[C@@H](O)CC[C@@]34C)[C@@H]12` (single isomer, unassigned) showed an IC50 in assay [1] of 2.47 µM.
The same measure, in the same setting: in the case of `C=C(COCCc1ccc(OC)cc1)[C@@H]1CC[C@]2(C(=O)N[C@@H](CC(C)C)C(=O)O)CC[C@]3(C)[C@H](CC[C@H]4C3(C)CC[C@H]3C(C)(C)[C@@H](O)CC[C@@]34C)[C@@H]12` (single isomer, unassigned) it was 3.34 µM.
For `C=C(COCC)[C@@H]1CC[C@]2(C(=O)N[C@@H](CC(C)C)C(=O)O)CC[C@]3(C)[C@H](CC[C@H]4C3(C)CC[C@H]3C(C)(C)[C@@H](O)CC[C@@]34C)[C@@H]12` (single isomer, unassigned), the IC50 in assay [1] is 13.2 µM.
Turning to `C=C(COCCc1ccc(Br)cc1)[C@@H]1CC[C@]2(C(=O)N[C@@H](CC(C)C)C(=O)O)CC[C@]3(C)[C@H](CC[C@H]4C3(C)CC[C@H]3C(C)(C)[C@@H](O)CC[C@@]34C)[C@@H]12` (single isomer, unassigned), the Ratio IC50 in the assay filed under Homo sapiens [2] and in the assay listed under Homo sapiens [4] was 3 in each case. The compound also showed an IC50 in assay [1] of 1.56 µM.
`C=C(C)[C@@H]1CC[C@]2(C(=O)O)CC[C@]3(C)[C@H](CC[C@H]4C3(C)CC[C@H]3C(C)(C)[C@@H](OC(=O)c5ccccc5)CC[C@@]34C)[C@@H]12` (single isomer, unassigned) returned an IC50 in assay [1] of 11.1 µM.
One may read the EC50 as the concentration giving half of the maximal effect. A lower EC50 goes with higher potency in that assay. In the case of `C=C(C)[C@@H]1CC[C@]2(C(=O)O)CC[C@]3(C)[C@H](CC[C@@H]4[C@@]5(C)CC[C@H](OC(=O)CC(C)(C)C(=O)O)C(C)(C)[C@@H]5CC[C@]43C)[C@@H]12` [BEVIRIMAT], the IC50 came out at 9.2 µM in assay [1] and 26.3 µM in assay [5]. Moreover, in the assay listed under Homo sapiens [6], the inhibition entry is “inactive”. In addition, the EC50 in assay [7] and in assay [8] was below 0.01 µM in each case.

The record behind these values is ChEMBL document CHEMBL1833848, “New betulinic acid derivatives as potent proteasome inhibitors” (Bioorg Med Chem Lett, 2011).
